Columns and labels:
Type in all cases: functional
[1] = test system: RPMI-8226; assay: Anticancer activity against human RPMI-8226 cells assessed as cell growth inhibition incubated for 48 hrs by SRB method
[2] = test system: MDA-MB-468; assay: Anticancer activity against human MDA-MB-468 cells assessed as cell growth inhibition incubated for 48 hrs by SRB method
Method in brief: (§1)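 NCI-60 panel (DTP). Cells in RPMI 1640 with 5% FBS, 2 mM L-glutamine, seeded at 5,000–40,000 per well by doubling time and preincubated 24 h at 37 °C, 5% CO2. Time-zero plates TCA-fixed. DMSO stocks diluted in medium with gentamicin, tested at 100 μM, 10 μM, 1 μM, 0.1 μM and 10 nM for 48 h. Cells fixed with cold TCA, stained with SRB, absorbance read at 515 nm.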

[3] = test system: A549; assay: Anticancer activity against human A549 cells assessed as cell growth inhibition incubated for 48 hrs by SRB method; method in brief: as §1
[4] = test system: SNB-19; assay: Anticancer activity against human SNB-19 cells assessed as cell growth inhibition incubated for 48 hrs by SRB method; method in brief: as §1
[5] = test system: 786-0; assay: Anticancer activity against human 786-0 cells assessed as cell growth inhibition incubated for 48 hrs by SRB method; method in brief: as §1
[6] = test system: HCT-116; assay: Anticancer activity against human HCT-116 cells assessed as cell growth inhibition incubated for 48 hrs by SRB method; method in brief: as §1
[7] = test system: NCI-H23; assay: Anticancer activity against human NCI-H23 cells assessed as cell growth inhibition incubated for 48 hrs by SRB method; method in brief: as §1
[8] = test system: NCI-H226; assay: Anticancer activity against human NCI-H226 cells assessed as cell growth inhibition incubated for 48 hrs by SRB method; method in brief: as §1
[9] = test system: EKVX; assay: Anticancer activity against human EKVX cells assessed as cell growth inhibition incubated for 48 hrs by SRB method; method in brief: as §1
[10] = test system: RXF 393; assay: Anticancer activity against human RXF 393 cells assessed as cell growth inhibition incubated for 48 hrs by SRB method; method in brief: as §1
[11] = test system: NCI-H522; assay: Anticancer activity against human NCI-H522 cells assessed as cell growth inhibition incubated for 48 hrs by SRB method
[12] = test system: SF-539; assay: Anticancer activity against human SF-539 cells assessed as cell growth inhibition incubated for 48 hrs by SRB method
[13] = test system: PC-3; assay: Anticancer activity against human PC-3 cells assessed as cell growth inhibition incubated for 48 hrs by SRB method; method in brief: as §1
[14] = test system: MDA-MB-435; assay: Anticancer activity against human MDA-MB-435 cells assessed as cell growth inhibition incubated for 48 hrs by SRB method; method in brief: as §1
[15] = test system: LOX IMVI; assay: Anticancer activity against human LOX IMVI cells assessed as cell growth inhibition incubated for 48 hrs by SRB method
[16] = test system: SNB-75; assay: Anticancer activity against human SNB-75 cells assessed as cell growth inhibition incubated for 48 hrs by SRB method
[17] = Anticancer activity against human HS 578T cells assessed as cell growth inhibition incubated for 48 hrs by SRB method
[18] = test system: COLO 205; assay: Anticancer activity against human COLO 205 cells assessed as cell growth inhibition incubated for 48 hrs by SRB method
[19] = test system: HOP-62; assay: Anticancer activity against human HOP-62 cells assessed as cell growth inhibition incubated for 48 hrs by SRB method; method in brief: as §1
[20] = test system: HCC 2998; assay: Anticancer activity against human HCC 2998 cells assessed as cell growth inhibition incubated for 48 hrs by SRB method; method in brief: as §1
[21] = test system: U-251; assay: Anticancer activity against human U-251 cells assessed as cell growth inhibition incubated for 48 hrs by SRB method
Method in brief: (§2)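 NCI-60 panel, SRB assay. Cells grown in RPMI 1640 with 5% FBS and 2 mM L-glutamine, seeded at 5,000–40,000 cells/well depending on doubling time, and preincubated 24 h at 37 °C with 5% CO2. Time-zero plates were TCA-fixed. Compounds came from DMSO stocks and were tested at 100 μM, 10 μM, 1 μM, 0.1 μM and 10 nM for 48 h. Cells were fixed with cold TCA and stained with 0.4% SRB, and the dye was solubilized in 10 mM Tris base with A515 read.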

[22] = test system: Malme-3M; assay: Anticancer activity against human MALME-3M cells assessed as cell growth inhibition incubated for 48 hrs by SRB method
[23] = test system: OVCAR-5; assay: Anticancer activity against human OVCAR-5 cells assessed as cell growth inhibition incubated for 48 hrs by SRB method
[24] = test system: OVCAR-8; assay: Anticancer activity against human OVCAR-8 cells assessed as cell growth inhibition incubated for 48 hrs by SRB method; method in brief: as §1
[25] = test system: HCT-15; assay: Anticancer activity against human HCT-15 cells assessed as cell growth inhibition incubated for 48 hrs by SRB method; method in brief: as §1
[26] = test system: NCI-H460; assay: Anticancer activity against human NCI-H460 cells assessed as cell growth inhibition incubated for 48 hrs by SRB method; method in brief: as §1
[27] = test system: HT-29; assay: Anticancer activity against human HT29 cells assessed as cell growth inhibition incubated for 48 hrs by SRB method; method in brief: as §1
[28] = test system: HL-60(TB); assay: Anticancer activity against human HL-60(TB) cells assessed as cell growth inhibition incubated for 48 hrs by SRB method
[29] = test system: SR; assay: Anticancer activity against human SR cells assessed as cell growth inhibition incubated for 48 hrs by SRB method; method in brief: as §1
[30] = test system: MOLT-4; assay: Anticancer activity against human MOLT-4 assessed as cell growth inhibition incubated for 48 hrs by SRB method
[31] = test system: SF-268; assay: Anticancer activity against human SF-268 cells assessed as cell growth inhibition incubated for 48 hrs by SRB method; method in brief: as §1
[32] = test system: K562; assay: Anticancer activity against human K562 cells assessed as cell growth inhibition incubated for 48 hrs by SRB method
[33] = test system: HOP-92; assay: Anticancer activity against human HOP-92 cells assessed as cell growth inhibition incubated for 48 hrs by SRB method
[34] = test system: KM12; assay: Anticancer activity against human KM12 cells assessed as cell growth inhibition incubated for 48 hrs by SRB method; method in brief: as §1
[35] = test system: SF-295; assay: Anticancer activity against human SF-295 cells assessed as cell growth inhibition incubated for 48 hrs by SRB method; method in brief: as §1
[36] = test system: SW-620; assay: Anticancer activity against human SW-620 cells assessed as cell growth inhibition incubated for 48 hrs by SRB method
[37] = test system: CCRF-CEM; assay: Anticancer activity against human CCRF-CEM cells assessed as cell growth inhibition incubated for 48 hrs by sulforhodamine B assay
[38] = test system: M14; assay: Anticancer activity against human M14 cells assessed as cell growth inhibition incubated for 48 hrs by SRB method; method in brief: as §1
[39] = test system: A498; assay: Anticancer activity against human A498 cells assessed as cell growth inhibition incubated for 48 hrs by SRB method; method in brief: as §1
[40] = test system: IGROV-1; assay: Anticancer activity against human IGROV-1 cells assessed as cell growth inhibition incubated for 48 hrs by SRB method; method in brief: as §1
[41] = test system: UACC-62; assay: Anticancer activity against human UACC-62 cells assessed as cell growth inhibition incubated for 48 hrs by SRB method; method in brief: as §2
[42] = test system: NCI/ADR-RES; assay: Anticancer activity against human NCI/ADR-RES cells assessed as cell growth inhibition incubated for 48 hrs by SRB method; method in brief: as §1
[43] = test system: OVCAR-4; assay: Anticancer activity against human OVCAR-4 cells assessed as cell growth inhibition incubated for 48 hrs by SRB method
[44] = test system: T47D; assay: Anticancer activity against human T47D cells assessed as cell growth inhibition incubated for 48 hrs by SRB method; method in brief: as §1
[45] = test system: MDA-MB-231; assay: Anticancer activity against human MDA-MB-231 cells assessed as cell growth inhibition incubated for 48 hrs by SRB method; method in brief: as §1
[46] = test system: MCF7; assay: Anticancer activity against human MCF7 cells assessed as cell growth inhibition incubated for 48 hrs by SRB method; method in brief: as §1
[47] = test system: CAKI-1; assay: Anticancer activity against human CAKI-1 cells assessed as cell growth inhibition incubated for 48 hrs by SRB method; method in brief: as §1
[48] = test system: ACHN; assay: Anticancer activity against human ACHN cells assessed as cell growth inhibition incubated for 48 hrs by SRB method; method in brief: as §1
[49] = test system: UACC-257; assay: Anticancer activity against human UACC-257 assessed as cell growth inhibition incubated for 48 hrs by SRB method; method in brief: as §2
[50] = test system: BT-549; assay: Anticancer activity against human BT-549 cells assessed as cell growth inhibition incubated for 48 hrs by SRB method; method in brief: as §1
[51] = test system: SK-MEL-28; assay: Anticancer activity against human SK-MEL-28 cells assessed as cell growth inhibition incubated for 48 hrs by SRB method; method in brief: as §1
[52] = test system: TK-10; assay: Anticancer activity against human TK-10 cells assessed as cell growth inhibition incubated for 48 hrs by SRB method; method in brief: as §2
[53] = test system: DU-145; assay: Anticancer activity against human DU-145 cells assessed as cell growth inhibition incubated for 48 hrs by SRB method; method in brief: as §1
[54] = test system: UO-31; assay: Anticancer activity against human UO-31 cells assessed as cell growth inhibition incubated for 48 hrs by SRB method
Method in brief: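 NCI-60 panel, SRB assay. Time-zero plates were TCA-fixed. Compounds came from DMSO stocks and were tested at 100 μM, 10 μM, 1 μM, 0.1 μM and 10 nM for 48 h. Cells were fixed with cold TCA and stained with 0.4% SRB, and the dye was solubilized in 10 mM Tris base with A515 read.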

C=C1C(=O)O[C@H]2[C@H]1CC/C(COC(=O)NCCc1ccc(Br)cc1)=C\CC[C@@]1(C)O[C@@H]21
GI50 [1]: 620 nM | GI50 [2]: 840 nM | GI50 [3]: 2.59 µM | GI50 [4]: 1390 nM | GI50 [5]: 1490 nM | GI50 [6]: 470 nM | GI50 [7]: 1720 nM | GI50 [8]: 1720 nM | GI50 [9]: 1540 nM | GI50 [10]: 1320 nM | GI50 [11]: 1160 nM | GI50 [12]: 1460 nM | GI50 [13]: 1730 nM | GI50 [14]: 1580 nM | GI50 [15]: 1180 nM | GI50 [16]: 1200 nM | GI50 [17]: 410 nM | GI50 [18]: 1820 nM | GI50 [19]: 1.99 µM | GI50 [20]: 1710 nM | GI50 [21]: 1400 nM | GI50 [22]: 2090 nM | GI50 [23]: 980 nM | GI50 [24]: 1560 nM | GI50 [25]: 1010 nM | GI50 [26]: 2060 nM | GI50 [27]: 1320 nM | GI50 [28]: 1060 nM | GI50 [29]: 430 nM | GI50 [30]: 1690 nM | GI50 [31]: 1560 nM | GI50 [32]: 530 nM | GI50 [33]: 1280 nM | GI50 [34]: 1.95 µM | GI50 [35]: 3.81 µM | GI50 [36]: 710 nM | GI50 [37]: 270 nM | GI50 [38]: 1260 nM

C=C1C(=O)O[C@H]2[C@H]1CC/C(COC(=O)NCCc1cccc(OC)c1)=C\CC[C@@]1(C)O[C@@H]21
GI50 [1]: 910 nM | GI50 [2]: 850 nM | GI50 [39]: 2950 nM | GI50 [3]: 7.28 µM | GI50 [4]: 1430 nM | GI50 [5]: 2260 nM | GI50 [40]: 1530 nM | GI50 [41]: 6.23 µM | GI50 [6]: 710 nM | GI50 [42]: 2250 nM | GI50 [7]: 1860 nM | GI50 [43]: 1260 nM | GI50 [8]: 1570 nM | GI50 [44]: 3.43 µM | GI50 [9]: 1780 nM | GI50 [10]: 1120 nM | GI50 [11]: 1020 nM | GI50 [12]: 1490 nM | GI50 [13]: 1610 nM | GI50 [14]: 1580 nM | GI50 [45]: 890 nM | GI50 [15]: 1340 nM | GI50 [16]: 1470 nM | GI50 [46]: 2300 nM | GI50 [17]: 490 nM | GI50 [18]: 1550 nM | GI50 [19]: 4.39 µM | GI50 [20]: 1680 nM | GI50 [47]: 2350 nM | GI50 [22]: 1840 nM | GI50 [23]: 990 nM | GI50 [24]: 1780 nM | GI50 [25]: 1020 nM | GI50 [48]: 1370 nM | GI50 [26]: 3940 nM | GI50 [49]: 1990 nM | GI50 [27]: 1140 nM | GI50 [28]: 1360 nM | GI50 [29]: 510 nM | GI50 [30]: 2090 nM | GI50 [31]: 1780 nM | GI50 [50]: 1560 nM | GI50 [32]: 610 nM | GI50 [33]: 1840 nM | GI50 [51]: 1730 nM | GI50 [34]: 4.27 µM | GI50 [52]: 1.19 µM | GI50 [35]: 7.26 µM | GI50 [53]: 1390 nM | GI50 [36]: 520 nM | GI50 [37]: 340 nM | GI50 [38]: 1290 nM | GI50 [54]: 670 nM

C=C1C(=O)O[C@@H]2C3O[C@]3(C)CC/C=C(\C)CC[C@@H]12 (some centres undefined)
GI50 [41]: 3.48 µM | GI50 [6]: 10000 nM | GI50 [52]: 10 µM

Reference: ChEMBL document CHEMBL5055631, “Antitumor properties of novel sesquiterpene lactone analogs as NFκB inhibitors that bind to the IKKβ ubiquitin-like domain (ULD)” (Eur J Med Chem, 2021)
